Laboratory results as given in ChEMBL document CHEMBL1139880, “Potent and selective agonists of human melanocortin receptor 5: cyclic analogues of alpha-melanocyte-stimulating hormone” (J Med Chem, 2007).

Tests used:
[1] = biological target: T1, Melanocortin receptor 5 (Homo sapiens, UniProt P33032); experiment: Agonist activity at human MC5R expressed in CHO cells assessed as cAMP accumulation; assay type: functional, cell-based
[2] = biological target: T2, Melanocortin receptor 4 (Homo sapiens, UniProt P32245); experiment: Displacement of [125I]NDPalphaMSH from human cloned MC4R expressed in CHO cells; assay type: cell-based
[3] = biological target: T1, Melanocortin receptor 5; experiment: Displacement of [125I]NDPalphaMSH from human cloned MC5R expressed in CHO cells; assay type: cell-based
[4] = biological target: T3, Melanocortin receptor 3 (Homo sapiens, UniProt P41968); experiment: Displacement of [125I]NDPalphaMSH from human cloned MC3R expressed in CHO cells; assay type: cell-based
[5] = biological target: T4, Melanocyte-stimulating hormone receptor (Homo sapiens, UniProt Q01726); experiment: Displacement of [125I]NDPalphaMSH from human cloned melanocortin receptor 1b expressed in CHO cells; assay type: cell-based
Target sequence in this assay (Q01726 whole entry): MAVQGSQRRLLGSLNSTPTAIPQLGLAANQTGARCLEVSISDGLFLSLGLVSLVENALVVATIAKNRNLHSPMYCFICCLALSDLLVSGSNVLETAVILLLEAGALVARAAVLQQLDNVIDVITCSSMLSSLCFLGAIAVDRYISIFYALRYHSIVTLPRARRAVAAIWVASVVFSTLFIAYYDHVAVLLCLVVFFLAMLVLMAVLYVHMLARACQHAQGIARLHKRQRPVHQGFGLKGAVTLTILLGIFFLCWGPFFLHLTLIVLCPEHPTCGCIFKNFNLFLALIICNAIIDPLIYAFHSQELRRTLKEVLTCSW

[6] = biological target: T3, Melanocortin receptor 3; experiment: Agonist activity at human MC3R expressed in CHO cells assessed as cAMP accumulation; assay type: functional, cell-based
Procedure, shortened: (§1)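 Dissociated CHO cells were spun 5 min and resuspended in Earle's balanced salt solution with 10 mM HEPES pH 7.5, 5 mM MgCl2, 1 mM glutamine and 1 mg/mL BSA. They were incubated 40 min at room temperature with compound (0.003–5000 nM) plus 0.6 mM IBMX, then lysed with 0.1 M HCl. cAMP was measured by Flashplate cAMP assay.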

[7] = biological target: T4, Melanocyte-stimulating hormone receptor; experiment: Agonist activity at human melanocortin receptor 1b expressed in CHO cells assessed as cAMP accumulation; assay type: functional, cell-based; procedure, shortened: as §1
Target sequence in this assay (Q01726 whole entry): as above

[8] = biological target: T3, Melanocortin receptor 3; experiment: Agonist activity at human MC3R expressed in CHO cells assessed as cAMP accumulation at 10 uM relative to [125I]NDPalphaMSH; assay type: functional, cell-based
[9] = biological target: T2, Melanocortin receptor 4; experiment: Agonist activity at human MC4R expressed in CHO cells assessed as cAMP accumulation at 10 uM relative to [125I]NDPalphaMSH; assay type: functional, cell-based
[10] = biological target: T3, Melanocortin receptor 3; experiment: Agonist activity at human MC3R expressed in CHO cells assessed as cAMP accumulation at 1 uM relative to [125I]NDPalphaMSH; assay type: functional, cell-based
[11] = biological target: T2, Melanocortin receptor 4; experiment: Agonist activity at human MC4R expressed in CHO cells assessed as cAMP accumulation at 1 uM relative to [125I]NDPalphaMSH; assay type: functional, cell-based
[12] = biological target: T4, Melanocyte-stimulating hormone receptor; experiment: Agonist activity at human melanocortin receptor 1b expressed in CHO cells assessed as cAMP accumulation at 1 uM relative to [125I]NDPalphaMSH; assay type: functional, cell-based
Target sequence in this assay (Q01726 whole entry, looked up): as the sequence (Q01726 whole entry) above

T3 sequence (P41968 whole entry): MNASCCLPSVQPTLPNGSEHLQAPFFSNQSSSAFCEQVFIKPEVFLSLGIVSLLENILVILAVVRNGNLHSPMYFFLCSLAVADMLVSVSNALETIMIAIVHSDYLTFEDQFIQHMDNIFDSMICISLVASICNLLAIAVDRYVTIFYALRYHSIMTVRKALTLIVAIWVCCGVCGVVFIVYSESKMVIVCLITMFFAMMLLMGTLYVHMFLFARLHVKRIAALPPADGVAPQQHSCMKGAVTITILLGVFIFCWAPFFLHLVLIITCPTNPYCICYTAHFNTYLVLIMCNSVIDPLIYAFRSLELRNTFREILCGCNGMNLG
T2 sequence (P32245 whole entry): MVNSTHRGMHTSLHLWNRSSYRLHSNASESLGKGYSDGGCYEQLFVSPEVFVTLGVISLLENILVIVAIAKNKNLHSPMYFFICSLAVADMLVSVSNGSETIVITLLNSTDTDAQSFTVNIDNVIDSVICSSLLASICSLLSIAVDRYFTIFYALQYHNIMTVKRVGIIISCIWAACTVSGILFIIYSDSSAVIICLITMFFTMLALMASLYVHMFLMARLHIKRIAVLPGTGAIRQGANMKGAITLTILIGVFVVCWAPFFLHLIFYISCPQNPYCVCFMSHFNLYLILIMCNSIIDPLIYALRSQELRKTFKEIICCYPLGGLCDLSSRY
T1 sequence (P33032 whole entry): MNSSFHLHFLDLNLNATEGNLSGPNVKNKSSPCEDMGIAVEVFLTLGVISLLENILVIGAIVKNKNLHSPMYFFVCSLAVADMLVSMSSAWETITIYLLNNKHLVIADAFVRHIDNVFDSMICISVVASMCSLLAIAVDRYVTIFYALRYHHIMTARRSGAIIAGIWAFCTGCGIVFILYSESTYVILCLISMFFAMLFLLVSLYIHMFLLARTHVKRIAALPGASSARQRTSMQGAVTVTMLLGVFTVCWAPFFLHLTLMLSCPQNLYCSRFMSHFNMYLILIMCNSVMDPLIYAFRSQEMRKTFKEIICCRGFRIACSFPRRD

`CCCC[C@H](NC(C)=O)C(=O)N[C@H]1CC(=O)NCCCC[C@@H](C(N)=O)NC(=O)[C@H](Cc2c[nH]c3ccccc23)NC(=O)[C@@H]2CCCCN2C(=O)[C@@H](Cc2ccc(-c3ccccc3)cc2)NC(=O)[C@@H]2CC3CCCCC3N2C1=O` (some centres undefined) was tested, and the EC50 [1] was 0.99 nM (agonist), the IC50 [2] was over 5000 nM and the IC50 [3] was 0.95 nM (antagonist). It also gave an IC50 [4] of over 5000 nM and an IC50 [5] of over 5000 nM.

`CCCC[C@H](NC(C)=O)C(=O)N[C@H]1CC(=O)NCCCC[C@@H](C(N)=O)NC(=O)[C@H](Cc2c[nH]c3ccccc23)NC(=O)[C@@H]2CCCN2C(=O)[C@@H](Cc2ccc(-c3ccccc3)cc2)NC(=O)[C@H](Cc2c[nH]cn2)NC1=O` was tested, and the EC50 [1] was 2.5 nM (agonist), the IC50 [2] was 1200 nM (antagonist) and the EC50 [6] was 1400 nM (agonist). For the same compound, the IC50 [3] was 4.1 nM (antagonist), the IC50 [4] was 1500 nM and the IC50 [5] was 45 nM (antagonist). The EC50 [7] was 5.3 nM (agonist).

For `CCCC[C@H](NC(C)=O)C(=O)N[C@H]1CC(=O)NCCCC[C@@H](C(N)=O)NC(=O)[C@H](Cc2c[nH]c3ccccc23)NC(=O)[C@@H]2CCCN2C(=O)[C@@H](Cc2ccc(Cl)cc2)NC(=O)[C@H](Cc2c[nH]cn2)NC1=O`, the EC50 [1] was 82 nM (agonist), the IC50 [2] was 4500 nM (antagonist) and the EC50 [6] was over 5000 nM. The IC50 [3] was 1300 nM (antagonist), the IC50 [4] was over 20000 nM and the IC50 [5] was 560 nM (antagonist). For the same compound, the EC50 [7] was 63 nM (agonist).

`CCCC[C@H](NC(C)=O)C(=O)N[C@H]1CC(=O)NCCCC[C@@H](C(N)=O)NC(=O)[C@H](Cc2c[nH]c3ccccc23)NC(=O)[C@@H]2CCCCN2C(=O)[C@@H](Cc2ccc(-c3ccccc3)cc2)NC(=O)[C@H](C2CCCCC2)NC1=O` was tested, and the EC50 [1] was 1 nM (agonist), the IC50 [2] was over 10000 nM and the IC50 [3] was 50 nM (antagonist). For the same compound, the IC50 [4] was over 10000 nM, the IC50 [5] was over 10000 nM and the EC50 [7] was over 500 nM.

In the case of `CCCC[C@H](NC(C)=O)C(=O)N[C@H]1CC(=O)NCCCC[C@@H](C(N)=O)NC(=O)[C@H](Cc2c[nH]c3ccccc23)NC(=O)[C@@H]2CCCN2C(=O)[C@@H](Cc2ccc(-c3ccccc3)cc2)NC(=O)[C@@H]2CCCN2C1=O`, the EC50 [1] is reported as 1.6 nM (agonist), the IC50 [2] is reported as 1000 nM (antagonist) and the IC50 [3] is reported as 2.9 nM (antagonist). The IC50 [4] was 630 nM (antagonist), the IC50 [5] was 2100 nM (antagonist) and the EC50 [7] was 350 nM (agonist).

With `CCCC[C@H](NC(C)=O)C(=O)N[C@H]1CC(=O)NCCCC[C@@H](C(N)=O)NC(=O)[C@H](Cc2c[nH]c3ccccc23)NC(=O)[C@@H]2CCCCN2C(=O)[C@@H](Cc2ccc(-c3ccccc3)cc2)NC(=O)[C@H](c2ccccc2)NC1=O` the EC50 [1] was 0.29 nM (agonist), the IC50 [2] was 990 nM (antagonist) and the IC50 [3] was 2.1 nM (antagonist). The IC50 [4] was over 1000 nM and the IC50 [5] was over 1000 nM.

In the case of `CCCC[C@H](NC(C)=O)C(=O)N[C@H]1CC(=O)NCCCC[C@@H](C(N)=O)NC(=O)[C@H](Cc2c[nH]c3ccccc23)NC(=O)[C@@H]2CCCCN2C(=O)[C@@H](Cc2ccc(-c3ccccc3)cc2)NC(=O)[C@H](C(C)C)NC1=O`, the EC50 [1] is reported as 0.23 nM (agonist), the IC50 [2] is reported as 4700 nM (antagonist) and the IC50 [3] is reported as 7.3 nM (antagonist). For the same compound, the IC50 [4] was over 10000 nM, the IC50 [5] was 4900 nM (antagonist) and the EC50 [7] was 330 nM (agonist).

`CCCC[C@H](NC(C)=O)C(=O)N[C@H]1CC(=O)NCCCC[C@@H](C(N)=O)NC(=O)[C@H](Cc2cc3ccccc3[nH]2)NC(=O)[C@@H]2CCCN2C(=O)[C@H](Cc2ccccc2)NC(=O)[C@H](Cc2cnc[nH]2)NC1=O` was tested, and the Activity [8] was 5% and the Activity [9] was 7%.

In the case of `CCCC[C@H](NC(C)=O)C(=O)N[C@H]1CC(=O)NCCCC[C@@H](C(N)=O)NC(=O)[C@H](Cc2c[nH]c3ccccc23)NC(=O)[C@@H]2CCCCN2C(=O)[C@H](Cc2ccc(-c3ccccc3)cc2)NC(=O)[C@H](c2ccccc2)NC1=O`, the Activity [10] is reported as 0%, the Activity ([11]; filed as agonist) is reported as 72% and the Activity [12] is reported as 16%.

In the case of `CCCC[C@H](NC(C)=O)C(=O)N[C@H]1CC(=O)NCCCC[C@@H](C(N)=O)NC(=O)[C@H](Cc2c[nH]c3ccccc23)NC(=O)[C@@H]2CCCCN2C(=O)[C@H](Cc2ccc(-c3ccccc3)cc2)NC(=O)[C@H](C2CCCCC2)NC1=O`, the Activity [10] is reported as 1% and the Activity ([11]; filed as partial agonist) is reported as 43%.

In the case of `CCCC[C@H](NC(C)=O)C(=O)N[C@H]1CC(=O)NCCCC[C@@H](C(N)=O)NC(=O)[C@H](Cc2c[nH]c3ccccc23)NC(=O)[C@@H]2CCCN2C(=O)[C@@H](Cc2ccc([N+](=O)[O-])cc2)NC(=O)[C@H](Cc2cnc[nH]2)NC1=O`, the EC50 [1] is reported as 770 nM (agonist), the IC50 [3] is reported as 780 nM (antagonist) and the IC50 [4] is reported as over 2000 nM. It also gave an IC50 [5] of over 2000 nM and an EC50 [7] of over 500 nM.
